Compounds with a hit are over-represented: about 2.3% of the library has one in this group of screens.
Arrestin-AP2 inh: human beta-arrestin and AP2 interaction inhibition; FITC-arrestin peptide / GST-AP2 beads, flow cytometry; AP2 beta2 appendage carries R879A mutation; inhibition, % at 10 µM; actives 0.31% (n = 340,000); AID 504490;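 active means inhibition above a set limit, near 3 SD of compounds lacking own fluorescence, cut at about 54% in these data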;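 further: plate controls were DMSO wells for no effect and 5 µM unlabelled arrestin peptide for full effect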
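System: GST-AP2 R879A bound to glutathione beads, E. coli-expressed. Also added: 50 nM FITC-arrestin peptide. Schedule: compound with beads 12 min RT, then probe 1 h RT. Signal: bead flow cytometry, FITC channel. Read-out basis: percent response.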
MEKK3 PB1 HTS: modulators (inhibitors or enhancers) of MEK5 binding to human MEKK3 PB1 domain. Q99759. bead-based flow cytometry, Alexa488-MEK5 binding to MEKK3; actives lie on both sides; 0 = blocked by unlabeled MEK5, 100 = vehicle. binding response (% of control), % at 10 µM. actives 1.4% (n = 290,000). AID 1529;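 active means binding response more than 3 SD above or below the average of its plate-row segment, actives on both sides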;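 further: Alexa488 bead fluorescence after subtracting the streptavidin-only scavenger bead signal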
Target sequence (Q99759 whole entry, looked up, the tested form may be a part): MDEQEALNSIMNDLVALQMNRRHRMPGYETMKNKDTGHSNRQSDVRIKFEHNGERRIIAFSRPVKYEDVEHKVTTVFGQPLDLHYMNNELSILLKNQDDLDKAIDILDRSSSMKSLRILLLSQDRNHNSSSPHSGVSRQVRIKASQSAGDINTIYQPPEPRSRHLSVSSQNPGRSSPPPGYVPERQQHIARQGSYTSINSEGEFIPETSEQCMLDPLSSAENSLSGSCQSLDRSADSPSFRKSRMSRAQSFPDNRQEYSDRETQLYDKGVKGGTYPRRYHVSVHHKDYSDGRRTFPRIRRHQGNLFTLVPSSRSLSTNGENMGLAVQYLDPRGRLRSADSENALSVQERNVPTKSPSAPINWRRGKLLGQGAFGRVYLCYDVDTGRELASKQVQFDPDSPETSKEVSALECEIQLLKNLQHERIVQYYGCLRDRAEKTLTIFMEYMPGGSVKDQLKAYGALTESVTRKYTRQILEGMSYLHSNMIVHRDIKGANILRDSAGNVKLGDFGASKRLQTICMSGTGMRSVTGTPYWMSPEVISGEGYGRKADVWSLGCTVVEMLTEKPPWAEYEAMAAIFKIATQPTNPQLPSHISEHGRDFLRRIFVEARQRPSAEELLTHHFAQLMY
MEKK2 WT-MEK5: raises or lowers MEK5 binding to wildtype human MEKK2 PB1 domain; Q9Y2U5; bead flow cytometry, Alexa488-MEK5 binding to MEKK2 WT; actives lie on both sides; binding response (% of control), % at 10 µM; actives 1.1% (n = 290,000); in the data active means binding response below about 67% or above about 130%
MEKK2 mut-MEK5: signal of MEK5 binding to mutant human MEKK2 PB1 domain | percent response, % at 10 µM | bead flow cytometry, Alexa488-MEK5 binding to MEKK2 mutant | actives 0.35% (n = 290,000); in the data active means percent response above about 24%, passing the limit was not always enough
MEKK2wt confirm: raises or lowers MEK5 binding to wildtype human MEKK2, retest. shares compounds with MEKK3 PB1 HTS. bead flow cytometry, Alexa488-MEK5 binding to MEKK2 WT; actives lie on both sides. binding response (% of control), % at 10 µM. actives 2.4% (n = 5,900). AID 1892; in the data active means binding response below about 16% or above about 210%; inactive means in between
MEKK2mut-MEK5: signal of MEK5 binding to mutant human MEKK2, retest | shares compounds with MEKK3 PB1 HTS | bead flow cytometry, Alexa488-MEK5 binding to MEKK2 mutant | percent response, % at 10 µM | actives 2% (n = 5,900) | AID 1893; in the data active means percent response mostly above about 71%, no sharp cut-off; inactive means mostly below about 38%;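 further: higher means compound restores mutant binding toward wildtype level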
MEKK3-MEK5 inh: confirmation of inhibitors of MEK5 binding to human MEKK3; bead flow cytometry, Alexa488-MEK5 binding to MEKK3; active compounds read low; actives 1.8% (n = 5,900); shares compounds with MEKK3 PB1 HTS; binding response (% of control), % at 10 µM; AID 1894;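 active means binding response below 72% of control, or above a set upper limit, though filed actives all read lower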;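 further: 100% = DMSO only wells and 0% = binding blocked by excess unlabeled MEK5; lower values mean stronger disruption of MEK5 binding to MEKK3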
* = called active by the depositor; x = not tested or not shown; [ ] = remark or other dose.

SMILES | Arrestin-AP2 inh | MEKK3 PB1 HTS | MEKK2 WT-MEK5 | MEKK2 mut-MEK5 | MEKK2wt confirm | MEKK2mut-MEK5 | MEKK3-MEK5 inh
COc1cc(CN2CCC(CO)(Cc3cccc(C(F)(F)F)c3)CC2)ccc1F | 34 | 42*[inhibitor] | 69 | -23 | 122 | 7 | 102
Cc1ccc(NS(=O)(=O)c2c(C)[nH]c(C)c2C(=O)N2CCCC2)cc1Cl | 5 | 96 | 100 | 3 | x | x | x
C=CCc1cccc2cc(C(=O)Nc3ccc(CC(=O)O)cc3)c(=O)oc12 | -12 | 139* | 101 | 1 | 98 | -1 | 102
Cc1cccc(N(C(=O)Nc2ccccc2)C2=NCC(C)S2)c1 (configuration not stated) | 5 | 105 | 102 | 1 | x | x | x
CC(Sc1nnc(Cc2ccc3c(c2)OCO3)o1)C(N)=O (configuration not stated) | 6 | 133* | 116 | 5 | 101 | -4 | 99
CCCCNC(=S)N/N=C1\C(=O)c2cccc3cccc1c23 | 2 | 71*[inhibitor] | 74 | -5 | 97 | -3 | 97
CC(C)Cn1c(N)c(C(=O)COC(=O)c2cc3ccccc3cc2O)c(=O)n(C)c1=O | 0 | x | x | x | x | x | x
O=C(CN1C(=O)/C(=C2/SC(=S)N(CCS(=O)(=O)O)C2=O)c2ccccc21)Nc1cccc(Br)c1 | 0 | x | x | x | x | x | x
COc1ccc(/C=C2/Sc3ccc(C(=O)N4CCc5ccccc5C4)cc3NC2=O)cc1 | 12 | 104 | 100 | 0 | x | x | x
CC12CCC(C(=O)N(CC(O)CN3CCCCCC3)C1=O)C2(C)C (configuration not stated) | -3 | 145* | 107 | 0 | 94 | -5 | 97
O=P(c1ccccc1)(c1ccccc1)c1cc(S(=O)(=O)O)ccc1O | 9 | 106 | 104 | 6 | x | x | x
Cc1c(Cl)c([N+](=O)[O-])nn1CCCC(=O)N(Cc1ccccc1)Cc1ccccc1 | 9 | 141* | 108 | 0 | 88 | -8 | 89
Cc1ccc(NC(=O)CCNS(=O)(=O)c2ccccc2)c(C(=O)c2ccccc2)c1 | 41 | 138* | 110 | 1 | 100 | 2 | 104
Cc1nc(NC(=O)C2CCCC2)sc1Cc1ccc2c(c1)OCO2 | 5 | 107 | 109 | 1 | x | x | x
Cc1cc2cc(CN(CCN(C)C)C(=S)NCc3ccco3)c(=O)[nH]c2cc1C | 30 | 84 | 160* | 8 | 118 | 8 | 103
CC(=O)N1CCC(=NNC(=O)CSc2cc(C)c(Br)cc2C)CC1 | -4 | 97 | 89 | 8 | x | x | x
COc1cccc(CN(C)C(=O)C2CC(=O)N(c3ccc4c(c3)OCCO4)C2)c1 (configuration not stated) | 0 | x | x | x | x | x | x
CCOc1ccccc1N(CC(=O)NC1CCCC1)C(=O)CCCC(=O)Nc1ccccn1 | 34 | 2.0*[inhibitor] | 2.0*[inhibitor] | -39 | 95 | -3 | 98
Cc1ccc(-c2nn(-c3ccccc3)cc2CSC(=N)N)cc1 | -2 | 113 | 205* | 52* | 141 | 13 | 82
Cc1ccc2c(c1)c1c(n2CC(O)CNC(CO)(CO)CO)CCCC1 (configuration not stated) | 14 | 114 | 127 | 9 | x | x | x
O=C(CN1C(=O)c2ccccc2C1=O)NCCc1c[nH]c2ccc(Cl)cc12 | -8 | 99 | 95 | -2 | x | x | x
C=CCNC(=S)N/N=C(\C)c1cc(OC)c(OC)c(OC)c1 | 19 | 137* | 106 | 0 | 105 | 1 | 105
C/C(=N\Nc1ccc(C(=O)O)cc1)c1ccc(Br)cc1 | -9 | 94 | 103 | -2 | x | x | x
O=C(NNC(=S)Nc1ccccc1C(F)(F)F)C1CC1 | 6 | 104 | 103 | -2 | x | x | x
COc1ccc(OC)c(NC(=O)COC(=O)CCc2ccc(S(=O)(=O)N3CCOCC3)cc2)c1 | 11 | x | x | x | x | x | x

Compound activity (PubChem BioAssay)
